Activity calls are given as the source filed them. The calls are words filed in the database; no cut-off is given here.

One test deals with Hepacivirus hominis. In words: Inhibition of HCV NS5B deltaC55 polymerase.
Details: not given
The method, boiled down:
(§1)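 Cell-free polymerase assays used purified NS5B in its ΔC55 and ΔC21 truncated forms.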
As to `CC(C)(C)OC(=O)N1CCN(c2ccc(C(=O)Nc3ccc(O)cc3)cc2)CC1`, the result was inactive.

In a further test the test system is Hepacivirus hominis. In words: Inhibition of HCV NS5B deltaC21 polymerase.
Details: not given
The essentials: as §1
Turning to `CC(C)(C)OC(=O)N1CCN(c2ccc(C(=O)Nc3ccc(O)cc3)cc2)CC1`, the result was inactive.

The test system of a further test is Hepacivirus hominis. In words: Inhibition of helicase activity of HCV NS3/4A protease up to 10 uM.
Details: not given
The essentials: (§2)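 Cell-free assays used purified protein, either the full-length NS3-4A complex or the separate protease and helicase domains. Compound was tested at concentrations up to 10 µM.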
For the compound `CC(C)(C)OC(=O)N1CCN(c2ccc(C(=O)Nc3ccc(O)cc3)cc2)CC1`, the outcome was inactive.

The subject of a further test is Hepacivirus hominis. In words: Inhibition of ATPase activity of HCV NS3/4A protease up to 10 uM.
Details: not given
The essentials: as §2
Take `CC(C)(C)OC(=O)N1CCN(c2ccc(C(=O)Nc3ccc(O)cc3)cc2)CC1`: the outcome was inactive.

For the next test, the system named is Hepatitis C virus. In words: Antiviral activity against HCV infected in human HUH7 cells assessed as inhibition of viral subgenomic RNA replication in presence of 10% fetal calf serum. Format: functional, organism-based, Hepacivirus hominis. The note with it: Huh-7. The method, boiled down:
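Replication of subgenomic HCV RNA was measured in HUH-7 replicon cells using a modified Bartenschlager procedure. Results are reported as EC50 in µM.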
Regarding `CC(=O)Nc1ccc(NC(=O)c2ccc(N3CCN(C(=O)OC(C)(C)C)CC3)cc2)cc1`, the concentration giving a half-maximal response (EC50) is over 10000 nM. In the case of `CC(C)(C)OC(=O)N1CCN(c2ccc(C(=O)N[C@H]3CC[C@H](O)CC3)cc2)CC1`, the EC50 is over 10000 nM. Turning to `CC(C)(C)OC(=O)C1CCN(c2ccc(C(=O)Nc3ccc(O)cc3)cc2)CC1`, the concentration giving a half-maximal response (EC50) turned out to be 1600 nM.

Take `CCOC(=O)N1CCN(c2ccc(C(=O)Nc3ccc(O)cc3)cc2)CC1`: the EC50 stood at 9600 nM.

With `O=C(Nc1ccc(O)cc1)c1ccc(N2CCN(C(=O)OCc3ccccc3)CC2)cc1`, the EC50 worked out at 550 nM. Still for that read-out and setting: with `CC(C)(C)C(=O)N1CCN(c2ccc(C(=O)Nc3ccc(O)cc3)cc2)CC1` the figure was 780 nM. For `CN(CCNC(=O)OC(C)(C)C)c1ccc(C(=O)Nc2ccc(O)cc2)cc1`, the concentration for a half-maximal effect (EC50) was over 10000 nM. Still for that read-out and setting: the result for `CC(C)(C)OC(=O)N1CCN(c2ccc(C(=O)Nc3ccc(O)cc3)cc2)CC1` reads 160 nM; that for `CN(C)c1ccc(NC(=O)c2ccc(N3CCN(C(=O)OC(C)(C)C)CC3)cc2)cc1`, over 10000 nM; that for `CC(C)(C)OC(=O)N1CCN(c2ccc(C(=O)Nc3ccc(F)cc3)cc2)CC1`, over 10000 nM. In the case of `CC(C)(C)OC(=O)N1CCN(c2ccc(C(=O)Nc3ccc(/C=C/c4ccc(O)cc4)cc3)cc2)CC1`, the EC50 came out at 140 nM. The same measure, in the same setting: with `CC(C)(C)NC(=O)N1CCN(c2ccc(C(=O)Nc3ccc(O)cc3)cc2)CC1` the figure was 470 nM; with `CC(C)(C)OC(=O)N1CCN(c2ccc(C(=O)Nc3cccc(Br)c3)cc2)CC1`, 580 nM; with `CC(C)(C)OC(=O)N1CCN(c2ccc(C(=O)Nc3ccc(C#N)cc3)cc2)CC1`, 5600 nM. On to `O=C(Nc1ccc(O)cc1)c1ccc(N2CCN(C(=O)Oc3ccccc3)CC2)cc1`, for which the EC50 stood at 4100 nM. As for `CC(C)(C)OC(=O)N1CCN(c2ccc(C(=O)Nc3cc[n+]([O-])cc3)cc2)CC1`, the concentration for a half-maximal effect (EC50) was over 10000 nM. Take `CC(C)(C)OC(=O)N1CCN(c2ccc(C(=O)Nc3ccc(C(=O)c4ccccc4)cc3)cc2)CC1`: the EC50 was 690 nM.

With `O=C(Nc1ccc(O)cc1)c1ccc(N2CCN(C(=O)NCc3ccccc3)CC2)cc1`, the EC50 was determined as 2700 nM. Still for that read-out and setting: with `CC(C)(C)OC(=O)N1CCN(c2cccc(C(=O)Nc3ccc(O)cc3)c2)CC1` the figure was over 10000 nM; with `CC(C)(C)OC(=O)N1CCC(c2ccc(C(=O)Nc3ccc(O)cc3)cc2)CC1`, 1700 nM; with `CC(C)(C)OC(=O)N1CCN(c2ccc(C(=O)Nc3ccccc3)cc2)CC1`, over 10000 nM.

Take `O=C(Nc1ccc(O)cc1)c1ccc(N2CCN(C(=O)Nc3ccccc3)CC2)cc1`: the half-maximal effective concentration (EC50) was 19600 nM. The same measure, in the same setting: the result for `CN(C(=O)c1ccc(N2CCN(C(=O)OC(C)(C)C)CC2)cc1)c1ccc(O)cc1` reads over 10000 nM.

Values taken from ChEMBL document CHEMBL1153285, “Synthesis and SAR of piperazinyl-N-phenylbenzamides as inhibitors of hepatitis C virus RNA replication in cell culture” (Bioorg Med Chem Lett, 2009).
